# Screening results as filed in PubChem.
# PGC1a acetyl inh: modulators of PGC1a acetylation | U2OS PGC1a acetylation, AlphaScreen anti-acetyl-lysine; with virally co-expressed GCN5 acetyltransferase | inhibition, % at 15.6 µM | 350,000 tested, 0.17% active;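 active means every replicate shows inhibition of at least 40%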;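 further: 0% = neutral control wells and 100% = positive control wells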
# EWS-Fli block: EWS/Fli transcriptional activity inhibition. A673 NR0B1-luciferase reporter, viability-normalised. inhibition, % at 12.6 µM. 350,000 tested, 0.67% active. AID 651661;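 active means mean inhibition of at least 50% after viability correction, with every replicate also passing that limit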;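 further: firefly luciferase signal divided by Alamar Blue viability fluorescence both relative to DMSO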
# FN deposition inh: fibronectin deposition inhibition; AH1F fibroblasts, Alexa488-fibronectin deposition fluorescence, overnight; 350,000 tested, 0.086% active; AID 743247; inhibition, % at 12.6 µM;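 active means mean inhibition across replicates of 30% or more, regardless of how many single replicates reach that level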;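 further: positive control wells lacked labelled fibronectin entirely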
#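 Material – AH1F fibroblast monolayer, labelled fibronectin deposition · Reagent – labelled fibronectin 24 nM · Timing – 1 h adhesion, overnight exposure · Measured by – fluorescence at 485 nm excitation, 525 nm emission · Read-out – inhibition of fibronectin deposition signal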
# F508del corr: correctors of CFTR F508del function in bronchial epithelial cells | CFBE cells, YFP halide quenching; stimulated with forskolin plus potentiator P3; % fluorescence drop versus neutral controls | activity (quench increase), % at 7.58 µM | 350,000 tested, 0.36% active;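 active means mean added fluorescence quench of at least 8% versus neutral control, with both replicates also reaching 8%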;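 further: cells transiently co-express mutant CFTR-F508del with the halide-sensitive YFP; corrector assay measuring rescue of mutant channel to the surface after 24 h compound exposure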
# Env fusion inh: blocks HIV Env-driven cell-cell fusion; HeLa-JRFL Env/CEM21 cell fusion, luciferase; inhibition, % at 12.3 µM; 360,000 tested, 1.1% active; AID 651610;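 active means mean replicate inhibition score of at least 50 and every replicate individually at or above 50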;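 further: 0% = plate neutral controls and 100% = maraviroc near 300 nM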
# PAX8 inh HTS: PAX8 transcriptional activity inhibition. RMG-I TPO-luciferase reporter, SteadyGlo, 24 h. inhibition, % at 12.6 µM. 360,000 tested, 1.2% active. AID 652154;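 active means mean replicate inhibition at least 60% with every replicate also reaching 60%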;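 further: luciferase light reporting Pax8 driven TPO promoter activity; plate controls were median of neutral control wells for no effect and mitoxantrone controls for full effect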
# The depositor's hits bear a star; i = inactive; x = no result given; [ ] = remark or other dose. A selection: hits, their analogues and other compounds. The true share with any hit is near 2.3%.
SMILES,PGC1a acetyl inh,EWS-Fli block,FN deposition inh,F508del corr,Env fusion inh,PAX8 inh HTS
CC(C)(C)NC(=O)C(c1cccs1)N(Cc1ccco1)C(=O)c1csnn1 (stereo not drawn),x,2.7,2.8,-0.5,9.7,-4.9
CCCCOCCCNC(=O)C[C@@H]1C[C@@]2(C(=O)OC)CCCCC=C2N(Cc2ccco2)C1=O,x,3.2,-3.9,-1.8,62.5*,18.0
COc1ccc(/C=N/Nc2cc(C)nc(-n3nc(C)cc3C)n2)cc1,x,x,-5.5,x,32.5,12.0
C[C@H](CO)N1C[C@H](C)[C@@H](CN(C)C(=O)Nc2ccc(F)cc2)OCCCC[C@H](C)Oc2ccc(NC(=O)Nc3ccc(C(F)(F)F)cc3)cc2C1=O,-5.4,3.6,x,5.8,3.7[16.7 µM],39.3
CCCCNC(=O)C[C@@H]1C[C@@]2(C(=O)OC)CCCCC=C2N(Cc2ccco2)C1=O,x,7.2,-11.4,-0.8,-10.3,7.1
CCCNC(=O)c1ccccc1NC(=O)c1ccccc1N(C)S(=O)(=O)c1ccccc1,-8.2,x,-3.1,x,72.3*,20.0
C[C@@H]1CN([C@@H](C)CO)S(=O)(=O)c2ccc(-c3ccccc3)cc2O[C@H]1CN(C)C(=O)C1CCC1,-6.0,9.0,x,-0.5,2.3[16.7 µM],x
Cc1cccc(OCCNC(=O)c2ccc(Cl)c(S(=O)(=O)NCc3cccnc3)c2)c1,2.3,57.4*,2.7,14.3*,x,32.7
Cc1ccc(S(=O)(=O)NCc2ccncc2)c(C)c1C,15.8,26.3,-8.2,3.9,55.1*,20.3
COc1cc(C2c3cc4c(cc3OC(NNC(N)=S)C2C)OCO4)cc(OC)c1OC (stereo not drawn),-2.4,61.3*,x,2.5,12.0,85.2*
C[C@H](CO)N1C[C@H](C)[C@H](CN(C)C(=O)Nc2ccc3c(c2)OCO3)OCCCC[C@H](C)Oc2ccc(NS(=O)(=O)c3ccc(Cl)cc3)cc2C1=O,0.0,-16.0,-2.2,-2.1,5.5[16.7 µM],3.1
Nc1nc(Cl)cc(N2CCC(c3cc(-c4ccc(Cl)cc4)n[nH]3)CC2)n1,7.0,10.6,x,7.8,x,x
O=S(=O)(Nc1ccccc1)c1ccc(-c2cnc(C3CC3)o2)cc1,-6.6,x,23.8,4.2,9.2,36.0
C[C@H]1CN([C@@H](C)CO)C(=O)c2cc(NC(=O)Nc3ccc(F)cc3)ccc2O[C@@H]1CN(C)C(=O)Nc1cccc2ccccc12,-0.6,-2.7,-2.8,1.6,x,-15.0
CN(CC(=O)Nc1ccc(Cl)c(C(F)(F)F)c1)C(=O)c1cccs1,-6.0,9.6,x,-12.4,2.0,-10.8
O=CN1CCCN(C(=O)CC2C(=O)NCCN2Cc2cccc(Oc3ccccc3)c2)CC1 (stereo not drawn),-8.5,2.3,-2.7,-4.3,2.6,-5.8
Cc1cc(Cl)ccc1OCC(=O)N1CCCN(C(=O)COc2ccc(Cl)cc2C)CC1,x,x,-1.4,x,115.2*,34.7
O=C(NC1Cc2ccccc2C1)[C@H]1[C@H](CO)[C@H]2Cn3c(cccc3=O)[C@@H]1N2C(=O)CC1CC1,x,-7.8,x,x,13.3[16.7 µM],-0.4
CC1CC(=O)c2c(cc3c(-c4c(O)cc(O)c5c(O)c6c(cc45)OC(C)CC6=O)c(O)cc(O)c3c2O)O1 (stereo not drawn),63.4*,x,x,x,x,x
CN1c2ccc(-c3ccccc3)cc2[C@H]2[C@H](CCN2S(=O)(=O)c2ccccc2F)[C@H]1CO,-25.3,-5.9,2.4,0.8,x,26.1
COc1cc(/C=N/NC(=O)c2ccc(O)cc2)ccc1OCC(=O)Nc1cccc([N+](=O)[O-])c1,52.3*,-65.1,-4.5,-3.1,-20.6,-59.3
C[C@@]12C(=O)N(Cc3ccc(Cl)cc3)CC(=O)N1[C@H]1c3ccccc3OC[C@@H]1[C@@H]2c1ccccc1,x,2.9,1.0,-0.9,29.0,24.0
C[C@@H]1CN([C@@H](C)CO)C(=O)c2cc(Br)cnc2O[C@@H]1CN(C)Cc1ccc(C(=O)O)cc1,0.1,-5.9,-9.0,-1.0,-5.6[16.7 µM],x
CCc1nc2ccccc2c(C(=O)OCC(=O)N2CC(C)OC(C)C2)c1C (stereo not drawn),x,-10.3,10.3,1.5,64.4*,10.8
Cc1nnc(SCC(=O)Nc2sc3c(c2C(=O)c2ccccc2)CCCC3)s1,-0.8,x,-5.0,x,57.4*,30.3
SMILES,PGC1a acetyl inh,EWS-Fli block,FN deposition inh,F508del corr,Env fusion inh,PAX8 inh HTS
CC(Oc1ccccc1Cl)C(=O)Nc1ccc(S(=O)(=O)N2CCCC2)cc1 (stereo not drawn),x,7.8,-3.1,0.3,-34.5,14.5
Cc1ccc(S(=O)(=O)N(C)C[C@@H]2OCCCC[C@@H](C)Oc3ccc(NS(=O)(=O)c4ccc(Cl)cc4)cc3C(=O)N([C@@H](C)CO)C[C@H]2C)cc1,-16.6,-16.9,-8.5,0.5,7.2[16.7 µM],67.9*
CCN(CC)S(=O)(=O)c1ccc(N2CCOCC2)c(NC(=O)c2cc(-c3ccccn3)nc3ccccc23)c1,x,14.3,x,-2.3,26.2,78.1*
C=CC[C@@H](CC(=O)N[C@H](CO)Cc1ccccc1)C(=O)N[C@H](COC(=O)[C@@H](CC=C)Cc1ccc(F)cc1)Cc1c[nH]c2ccccc12,x,13.2,-9.8,-0.4,-59.3,87.7*
O=C1C2C3C=CC(C4CC34)C2C(=O)N1/N=C/c1ccc([N+](=O)[O-])s1 (stereo not drawn),x,-20.7,-0.8,x,-2.7,-13.4
O=C(Nc1ccc(C(F)(F)F)cc1)Nc1ccc2c(c1)[C@H]1C[C@H](CC(=O)N3CCc4ccccc4C3)O[C@H](CO)[C@H]1O2,-4.0,15.3,3.8,-4.5,2.5[16.7 µM],82.4*
CN1/C(=C/C=C/c2n(C)c3cc([N+](=O)[O-])c([N+](=O)[O-])cc3[n+]2C)C(C)(C)c2ccccc21,x,-75.4,8.9,1.2,14.9,100.0*
CN(C[C@H](Cc1ccccc1)N(C[C@H](Cc1ccccc1)N(CC1(c2ccccc2)CC1)N=O)N=O)N=O,-3.2,8.2,-2.2,0.6,98.4*,38.8
COc1ccccc1S(=O)(=O)N[C@@H]1CC[C@H](CC(=O)NCc2cc(F)cc(F)c2)O[C@H]1CO,4.9,x,x,-0.6,x,-4.8
C[C@H](CO)N1C[C@H](C)[C@H](CN(C)CC2CC2)Oc2ccc(NC(=O)CCCCCC(=O)Nc3ccccc3N)cc2CC1=O,7.1,48.2,x,0.4,0.6[16.7 µM],x
CC[C@]12c3[nH]c4ccc(OC)cc4c3CCN1C(=O)C(CC(=O)NCC13CC4CC(CC(C4)C1)C3)C[C@@H]2C(=O)N1CCN(C(=O)C2CC2)CC1 (stereo partly drawn),0.0,16.7,0.3,-0.5,69.9*,4.7
CC1Sc2n(c3ccccc3[n+]2C)N=C1c1ccccc1 (stereo not drawn),x,x,0.0,x,60.4*,67.6*
COc1ccc(CCNC(=O)/C=C/c2ccc3ccccc3n2)cc1OC,4.6,19.3,1.2,-2.9,-15.9,76.7*
CC[C@]12c3[nH]c4ccc(Cl)cc4c3CCN1C(=O)[C@@H](CC(=O)NCC13CC4CC(CC(C4)C1)C3)C[C@@H]2C(=O)N1CCN(C(=O)C2CC2)CC1,6.1,-4.2,x,-2.4,57.7*,48.4
COCCOC(=O)N1C(=O)[C@@]2(c3ccccc31)[C@H](c1ccccc1OCCO)N1[C@H](c3ccccc3)[C@H](c3ccccc3)OC(=O)[C@H]1[C@@H]2C(N)=O,x,12.6,x,0.5,i,11.9
